Hits are enriched below; roughly 1.9% of the tested compounds scored in any of these assays.
STEP block: STEP (human) phosphatase inhibition; P54829; recombinant STEP, OMFP fluorogenic substrate, fluorescence; inhibition, % at 20 µM; hit rate 0.25% among 360,000; AID 588621;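 active = inhibition at 20 µM, scaled per plate between control wells, above about 37%, limit read from the data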
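System: isolated STEP enzyme; schedule: 20 min enzyme reaction at room temperature, protected from light; medium: Bis-Tris buffer pH 6.0, 2.5 mM DTT, 0.005% Tween 20; signal: fluorescence, 480/540 nm; dosing: single compound dose of 20 µM, 1% DMSO final; also added: OMFP substrate, 25 µM final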
PP1 inh: counter-screen for PP5 inhibitors: inhibitors of human PP1-alpha | purified PP1alpha, OMFP fluorescence | inhibition, % at 6.7 µM | hit rate 0.9% among 320,000 | AID 2235;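 active = inhibition above the mean inhibition of all tested compounds plus 3 SD, computed separately for each screening campaign, cut at about 15% in these data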
Target sequence (P62136 whole entry, looked up): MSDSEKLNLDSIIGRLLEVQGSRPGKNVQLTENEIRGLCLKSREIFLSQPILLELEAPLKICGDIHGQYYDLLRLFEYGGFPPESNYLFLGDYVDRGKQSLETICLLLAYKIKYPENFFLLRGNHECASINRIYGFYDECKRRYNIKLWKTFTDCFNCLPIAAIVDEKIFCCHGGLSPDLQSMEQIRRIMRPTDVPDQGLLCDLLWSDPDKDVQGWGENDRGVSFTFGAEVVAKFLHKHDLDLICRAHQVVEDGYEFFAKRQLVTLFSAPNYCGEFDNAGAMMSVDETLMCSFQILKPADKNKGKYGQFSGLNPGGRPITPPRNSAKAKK
LMPTP block: LMPTP (human) inhibition; P24666; recombinant LMPTP-A, OMFP fluorogenic substrate, fluorescence intensity; inhibition, % at 20 µM; hit rate 0.22% among 360,000;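 active = compounds that cut the enzyme signal by at least half of the control window in the single-dose screen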
Target sequence (P24666 whole entry, looked up): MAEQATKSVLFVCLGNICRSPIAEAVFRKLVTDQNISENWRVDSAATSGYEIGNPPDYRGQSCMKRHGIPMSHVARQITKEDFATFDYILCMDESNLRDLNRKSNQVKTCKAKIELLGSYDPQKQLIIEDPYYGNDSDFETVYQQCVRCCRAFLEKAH
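Assay system: LMPTP-A phosphatase enzyme | Input: 0.625 nM enzyme | Also added: Fluorogenic phosphatase substrate OMFP at 400 µM final | Compound dosing: One test concentration per compound, 20 µM, with 3% DMSO overall | Schedule: 50 min enzyme reaction at room temperature, protected from light | Signal: Fluorescence intensity | Benchmarks: no-enzyme and uninhibited controls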
Scp-1 inhibitor: Scp-1 (human) phosphatase inhibition. inhibition, % at 20 µM. hit rate 0.88% among 340,000. Recombinant Scp1, phosphopeptide, malachite green phosphate absorbance;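 active = inhibition above about 50% at 20 µM, limit read from the data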
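assay system = SCP-1 phosphatase catalytic domain, residues 76-261 | buffer or medium = 50 mM Tris acetate pH 5.5, 0.005% Tween-20, 10 mM MgCl2 | incubation = enzyme reaction 45 min at room temperature, colour 5 min, stabilisation 30 min | signal = Phosphate-binding colour reagent, absorbance read at 630 nm | measure = % inhibition at 20 µM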
PP5 inh: PP5 (human) phosphatase inhibition | hit rate 0.18% among 320,000 | purified PP5c, OMFP substrate fluorescence | P53041 | inhibition, % at 6.7 µM;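 active = inhibition above the campaign's mean inhibition across all tested compounds plus 3 SD, cut at about 9.5% in these data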
PP1 confirm: human PP1 phosphatase inhibition, confirmation; inhibition, % at 6.7 µM; purified PP1alpha, OMFP substrate fluorescence; AID 2358; shares compounds with PP1 inh; hit rate 52% among 1,900;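 active = mean PP1 inhibition above a set limit taken from the earlier primary screen, cut at about 15% in these data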
PP5 counter: PP5 phosphatase inhibition, counter-screen for PP1 inhibitors. hit rate 4% among 1,900. inhibition, % at 6.7 µM. purified PP5c, OMFP fluorescence. shares compounds with PP1 inh;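 active = mean PP5 inhibition over triplicate wells above about 9.5% taken from the earlier PP1 screen, limit read from the data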
A number is an active result; i = inactive; nt = no result given.

SMILES	STEP block	PP1 inh	LMPTP block	Scp-1 inhibitor	PP5 inh	PP1 confirm	PP5 counter
O=C(Nc1ccc(N2CCCC2)cc1)c1cc2ccccc2o1	i	33	i	i	i	i	i
O=C(Nc1cc(S(=O)(=O)N2CCCCC2)ccc1Cl)c1ccccc1NS(=O)(=O)c1ccc(F)cc1	i	19.9	i	i	i	i	i
CCOC(=O)c1cc(-c2ccccc2)sc1NC(=O)CN1C(=O)NC(CC)(c2ccccc2)C1=O (stereo not drawn)	i	17.8	i	i	i	i	i
Cc1ccc(NS(=O)(=O)c2cccc(C(=O)OCC(=O)NCc3ccco3)c2)cc1	i	i	i	i	i	nt	nt
Cc1cc(C(=O)COc2cccnc2[N+](=O)[O-])c(C)n1Cc1cccs1	i	18	i	i	9.9	i	i
O=C(N/N=C/c1cc(Br)cc([N+](=O)[O-])c1O)c1ccc(NC(=O)c2ccc(F)cc2)cc1	97.8	21.7	61.2	88.9	i	35.1	i
O=C1CSC(c2ccco2)N1 (stereo not drawn)	i	i	i	i	i	nt	nt
CCOC(=O)N1CCN(S(=O)(=O)c2ccc(C(=O)NNc3nc4c(C)cc(C)cc4s3)cc2)CC1	i	30.7	i	i	i	18.9	i
Cc1c(-c2ccc(Cl)cc2)oc(=O)c2c(N)n(-c3ccccc3)nc12	i	23	i	i	i	28	i
O=C(Cc1ccc(Cl)cc1)Nc1ccc(-c2cc3ccccc3oc2=O)c(Cl)c1	i	23.4	i	i	i	24.4	i
COc1c(OC)c(O)c2c(=O)c(O)c(-c3ccccc3)oc2c1OC	i	18	i	i	i	30	i
CC(C)CN(CC(C)C)S(=O)(=O)N1CCC(C(=O)NC2CCCCCCC2)CC1	i	i	i	i	i	nt	nt
COc1ccc(CC2(CO)CCN(S(=O)(=O)c3c(C)nn(C)c3Cl)CC2)cc1	i	i	i	i	i	nt	nt
COc1ccc(NC(=O)Cn2nc(C)c3ccccc3c2=O)cc1	i	i	i	i	i	nt	nt
CCc1nc(N[C@H](C(=O)O)C(C)C)c2oc3ccccc3c2n1	i	i	i	i	i	nt	nt
CC1=NN(c2ccccc2)C(=O)/C1=C/N(C)C	i	i	i	i	i	nt	nt
CCOc1ccc(N2C(=O)S/C(=C\c3ccc(O)c(OC)c3)C2=O)cc1	i	i	i	i	i	nt	nt
COc1ccc(C2C(C(=O)NCCN(C)C)c3ccccc3C(=O)N2C)cc1OC (stereo not drawn)	i	i	i	i	i	nt	nt
O=C(Nc1ccc(Cl)c(Cl)c1)Nc1ccc(N2CCCC2)c(S(=O)(=O)Nc2ccccc2Cl)c1	i	17.8	i	i	i	i	i
COc1ccc(N2CCN(C(=O)CSc3ccc([N+](=O)[O-])cc3)CC2)cc1	i	i	i	i	i	nt	nt
Cc1ccc(-c2nn(-c3ccccc3)c3[nH]c(=O)c(CNCc4ccccc4)cc23)cc1	i	27	i	i	i	27	i
COc1cc(F)ccc1S(=O)(=O)N1CCN(c2ccccc2)CC1	i	i	i	i	i	i	i
Cc1cc(NC(=O)c2ccc(C)c([N+](=O)[O-])c2)no1	i	i	i	i	i	nt	nt
Cc1ccc(-c2ccc(SCC(=O)Nc3ccc4c(c3)OCCO4)nn2)cc1	i	38	i	i	i	i	i
CCOc1cc(C(=O)N(C)CC(=O)Nc2cccc(F)c2)ccc1OCC(=O)N1CCOCC1	i	i	i	i	i	nt	nt
SMILES	STEP block	PP1 inh	LMPTP block	Scp-1 inhibitor	PP5 inh	PP1 confirm	PP5 counter
NC(=O)c1csc(-c2ccncc2)n1	i	i	i	i	i	nt	nt
O=C(NCCCCc1ccccc1)C12CN(Cc3ccccc3)CC1C(c1cccc([N+](=O)[O-])c1)=NO2 (stereo not drawn)	i	24	i	i	i	i	i
COc1cc(/C=C(\C#N)C(=O)Nc2cccc(C(=O)O)c2)ccc1OCc1ccc(Cl)cc1	85.5	31.4	i	i	i	24.2	i
CCCCCCN1C(=O)C(O)=C(C(C)=O)C1c1ccc(Cl)cc1 (stereo not drawn)	i	23	i	i	i	18	i
CCOC(=O)Cc1cc(=O)n2[nH]c(C)c(-c3ccc(Cl)cc3)c2n1	i	24.8	i	i	i	18.2	i
Cc1ccc2c(CC(=O)Nc3sccc3C(N)=O)coc2c1	i	i	i	i	i	nt	nt
Cc1ccc(S(=O)(=O)N2C(c3cccc(Cl)c3)CC=C(C(=O)O)C2c2cccc(Cl)c2)cc1 (stereo not drawn)	nt	nt	i	nt	nt	nt	nt

Screening results as filed in PubChem BioAssay.
